TRPN1 ag = zebrafish TRPN1 (NompC) channel agonism | HEK293 zebrafish TRPN1-YFP, Fluo-8 calcium fluorescence; 100% = response to 87 µM carbachol | activation, % at 3 µM | actives 0.18% (n = 220,000);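 active = activation above its plate's cutoff, the mean activation of test wells on that plate plus 3 SD, cut at about 19% in these data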;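 note: 0% = DMSO alone and 100% = 87 µM carbachol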
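Material: zebrafish TRPN1-YFP in HEK293 cells; Doses: single test compound dose, 3 µM nominal, 0.3% DMSO; Timing: dye loading 1 h at 37 °C, then 30 min room temperature; Technique: intracellular calcium fluorescence with Fluo-8; Benchmarks: high carbachol 87 µM, low DMSO alone.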
TRPML3 ag = agonists of human TRPML3 channel; Q8TDD5; actives 0.29% (n = 220,000); HEK293 TRPML3-YFP, Fluo-8 calcium fluorescence; 100% = the carbachol control signal; activation, % at 3 µM;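 active = activation above its plate's cutoff, the mean activation of the plate's test wells plus 3 SD, cut at about 12% in these data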;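 note: 0% = DMSO only wells and 100% = carbachol wells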
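Material: HEK293 cells stably carrying human TRPML3-YFP; compound dosing: single dose, 3 µM final nominal compound, 0.3% DMSO final; incubation: 1-h 37 °C dye load, 5-s basal, 120-s post-compound reads; technique: Fluo-8 intracellular calcium fluorescence, excitation 470-495 nm, emission 515-575 nm; read-out basis: percent activation from peak-to-basal fluorescence ratio, scaled between DMSO and carbachol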
OXTR potentiator = human OXTR potentiation | P30559 | CHO-OTR cells, Fluo-8 calcium fluorescence, potentiator mode; 0% = oxytocin EC15, 100% = EC100 | activation, % at 3 µM | actives 0.061% (n = 320,000) | AID 2445;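 active = activation above that plate's cutoff, the mean activation of tested compounds plus 3 SD, cut at about 6.6% in these data, passing the limit was not always enough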;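 note: 100% uses oxytocin at 75 nM as the full agonist control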
Target sequence (P30559 whole entry, looked up): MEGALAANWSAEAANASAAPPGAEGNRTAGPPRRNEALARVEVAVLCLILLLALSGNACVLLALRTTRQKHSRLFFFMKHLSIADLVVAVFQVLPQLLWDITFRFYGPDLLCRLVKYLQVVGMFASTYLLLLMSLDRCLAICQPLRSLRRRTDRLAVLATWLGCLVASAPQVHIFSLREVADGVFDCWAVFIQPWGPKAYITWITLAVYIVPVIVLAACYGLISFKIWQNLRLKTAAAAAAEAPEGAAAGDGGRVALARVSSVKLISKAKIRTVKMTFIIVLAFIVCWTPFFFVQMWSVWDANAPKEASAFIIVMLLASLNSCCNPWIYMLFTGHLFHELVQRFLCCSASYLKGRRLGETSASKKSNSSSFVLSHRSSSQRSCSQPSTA
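Assay system: CHO-OTR cells, human receptor / Also added: oxytocin at about EC15, sub-maximal agonist stimulus / Dosing: single dose, 3.0 µM nominal final compound concentration / Incubation: 6 min pre-incubation, 100 s read / Technique: Fluo-8 calcium dye fluorescence / Read-out: % activation vs EC15 and EC100 oxytocin / Benchmarks: EC15 oxytocin low, 75 nM oxytocin high / Replicates: singlicate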
V1aR counter = V1a receptor agonism, counter-screen for OXTR agonists | P37288 | CHO-V1R cells, Fluo-8 calcium fluorescence, agonist mode; 0% DMSO, 100% 3 nM vasopressin | activation, % at 3 µM | actives 0.25% (n = 320,000) | AID 2797;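 active = activation above the mean activation of all tested compounds plus 3 SD, per screening run, cut at about 20% in these data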;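 note: signal is peak over basal fluorescence ratio across a 100 second FLIPR read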
Target sequence (P37288 whole entry, looked up): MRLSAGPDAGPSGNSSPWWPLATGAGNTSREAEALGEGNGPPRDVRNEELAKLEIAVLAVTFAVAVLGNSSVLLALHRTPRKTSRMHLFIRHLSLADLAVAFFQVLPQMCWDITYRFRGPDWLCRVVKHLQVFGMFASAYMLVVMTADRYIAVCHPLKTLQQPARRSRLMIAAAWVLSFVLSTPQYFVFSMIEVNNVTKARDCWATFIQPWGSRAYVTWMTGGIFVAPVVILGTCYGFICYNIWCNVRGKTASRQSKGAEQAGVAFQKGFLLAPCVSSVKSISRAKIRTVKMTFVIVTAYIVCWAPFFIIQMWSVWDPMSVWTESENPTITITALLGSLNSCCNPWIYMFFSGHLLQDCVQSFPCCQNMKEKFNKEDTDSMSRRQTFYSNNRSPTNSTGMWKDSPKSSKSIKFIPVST
OXTR agonist = agonists of human oxytocin receptor | AID 2435 | actives 0.32% (n = 320,000) | CHO-OTR cells, Fluo-8 calcium fluorescence; normalized: DMSO 0%, oxytocin 100% | P30559 | activation, % at 3 µM;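 active = activation above the mean of all tested compounds plus 3 SD, cutoff set per screening run, cut at about 20% in these data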;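 note: peak over basal fluorescence ratio from a 100 s FLIPR kinetic read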
TRPN1 counter = counter-screen for TRPML3 agonists: agonists of zebrafish TRPN1 channel | shares compounds with TRPML3 ag | HEK293 zebrafish TRPN1-YFP, Fluo-8 calcium fluorescence; scaled: carbachol wells 100%, DMSO wells 0% | activation, % at 3 µM | actives 10% (n = 310) | AID 1525;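 active = mean activation over replicates above a set limit taken from the earlier TRPN1 channel primary screen, cut at about 19% in these data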;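 note: 100% = carbachol and 0% = 0.3% DMSO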
TRPML3 ag conf = confirmation of human TRPML3 channel agonists; shares compounds with TRPML3 ag; HEK293 TRPML3-YFP, Fluo-8 calcium fluorescence; 100% set by carbachol, 0% by DMSO; actives 80% (n = 310); activation, % at 3 µM;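 active = activation above a set limit derived from the earlier primary screen, cut at about 12% in these data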
OXTR ag confirm = confirmation of human oxytocin receptor agonists; CHO-OTR cells, Fluo-8 calcium fluorescence, agonist; shares compounds with OXTR agonist; activation, % at 3 µM; actives 20% (n = 390);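 active = mean activation above about 20% derived from the earlier single-dose screen, limit read from the data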;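 note: peak over minimum fluorescence ratio per well during a 100 second FLIPR read; 0% = DMSO alone and 100% = oxytocin high control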
V1R ag counter 3x = activates V1a receptor in oxytocin agonist counter-screen | activation, % at 3 µM | CHO-V1R cells, Fluo-8 calcium fluorescence | shares compounds with OXTR agonist | actives 10% (n = 390);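 active = mean activation over triplicate exceeds the hit threshold set in the earlier primary screen, cut at about 20% in these data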;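 note: peak over basal fluorescence ratio within a 100 second read; 0% = DMSO alone and 100% = 3 nM vasopressin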
V1R ag confirm = human V1a receptor agonism, confirmation | CHO-V1R cells, Fluo-8 calcium fluorescence, agonist | shares compounds with V1aR counter | AID 434964 | activation, % at 3 µM | actives 20% (n = 180);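 active = average activation exceeds primary screen hit cutoff, cut at about 21% in these data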;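 note: peak over basal fluorescence ratio during a 100 s FLIPR read; 0% = DMSO only wells and 100% = 3 nM vasopressin wells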
OXTR ag counter = OXTR agonism, counter-screen for V1R agonists. CHO-OTR cells, Fluo-8 calcium fluorescence, agonist. actives 10% (n = 180). activation, % at 3 µM. shares compounds with V1aR counter;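 active = mean activation over three repeats above the cutoff from the earlier oxytocin receptor agonist screen, cut at about 20% in these data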;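 note: peak over minimum fluorescence ratio within a 100 second FLIPR read; 0% = DMSO only wells and 100% = oxytocin high control wells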
Starred values were filed as active, the others as inactive; · = not tested or not shown. This is a sample that favours compounds with a hit; in the whole collection about 0.55% have one here.

SMILES | TRPN1 ag | TRPML3 ag | OXTR potentiator | V1aR counter | OXTR agonist | TRPN1 counter | TRPML3 ag conf | others
O=C(Nc1ccc(CN2CCOCC2)cc1)c1ccc(Cl)cc1 | · | · | -1 | 3 | 2 | · | ·
N#C/C(=C(/O)c1ccc([N+](=O)[O-])cc1)c1nc2ccccc2[nH]1 | 2 | 2 | -9 | 1 | 3 | · | ·
CCCCn1cnc2c(c(-c3ccccc3)c(-c3ccccc3)n2Cc2ccco2)c1=N | 1 | -1 | -13 | 9 | 10 | · | ·
COc1ccc(C(=O)CSc2nnc(Cn3cnc4ccccc43)o2)cc1 | 8 | 4 | -23 | 15 | 20* | · | · | OXTR ag confirm=10;V1R ag counter 3x=10
CN(CC(=O)Nc1ccccc1C(F)(F)F)C(=O)CSc1nnc(-c2ccncc2)n1C | · | · | -2 | 0 | -1 | · | ·
O=S(=O)(c1cnc(Cl)c(Cl)c1)N1CCCc2ccccc21 | -2 | 0 | -1 | -1 | -2 | · | ·
COc1ccc(CCNCC(O)COc2ccc(OC)cc2C(C)(C)C)cc1 (stereo not drawn) | · | · | -12 | 24* | 18 | · | · | V1R ag confirm=1;OXTR ag counter=3
CC(=O)Nc1ccccc1OCC(=O)c1cc(C)n(Cc2cccs2)c1C | 16 | 28* | -27 | 13 | 12 | 27* | 34*
CCN1/C(=C\c2ccc3cc(C)ccc3[n+]2CC)Sc2cc(C)c(C)cc21 | 15 | 9 | · | · | · | · | ·
Cc1ccc(OC(=O)c2ccc(Br)o2)cc1 | -1 | -1 | -17 | 15 | 27* | · | · | OXTR ag confirm=2;V1R ag counter 3x=9
CC1=C/C(=N\OS(=O)(=O)c2ccccc2)C(C)=CC1=O | 13 | 13* | -22 | 11 | 20* | 20* | 42* | OXTR ag confirm=9;V1R ag counter 3x=11
COC(=O)c1ccccc1NC(=O)C(C)n1nc(C)c2c(C)n(-c3ccccc3)nc2c1=O (stereo not drawn) | · | · | -10 | 23* | 1 | · | · | V1R ag confirm=0;OXTR ag counter=-1
CCc1ccccc1Nc1nc(N)nc(COC(=O)c2c(C)noc2C)n1 | · | · | -3 | 1 | 0 | · | ·
CCN(CC)c1ccc(/C=C/c2nc3ccccc3s2)cc1 | 4 | 3 | -12 | 6 | 7 | · | ·
COc1ccc(OC)c2c1C(=O)c1ccccc1C2=O | 3 | 2 | -16 | 23* | 17 | · | · | V1R ag confirm=33*;OXTR ag counter=21*
CC(=O)c1ccc(NC(=O)COC(=O)CCC2CCCC2)cc1 | · | · | -5 | 2 | 1 | · | ·
c1cc2c3c(cccc3c1)NC1(CCC3(CC1)Nc1cccc4cccc(c14)N3)N2 | 18 | 9 | -17 | 32* | 11 | · | · | V1R ag confirm=4;OXTR ag counter=17
CN1CCN(C2Cc3ccccc3Sc3cc(C(F)(F)F)ccc32)CC1 (stereo not drawn) | · | · | -4 | 10 | 24* | · | · | OXTR ag confirm=12;V1R ag counter 3x=2
C=CCN1C=CC(=CC=C(C#N)C#N)C=C1 | 3 | 1 | -6 | 19 | 23* | · | · | OXTR ag confirm=25*;V1R ag counter 3x=30*
COc1ccc(C(=O)NC(=S)NNC(=O)c2ccccc2O)cc1 | · | · | -16 | 5 | 8 | · | ·
COc1ccc(S(=O)(=O)N(CC(=O)N2CCOCC2)c2cc(Cl)ccc2OC)cc1OC | 3 | 45* | -8 | 1 | 0 | 2 | 42*
O=c1cc(-c2ccccc2Cl)oc2c(NS(=O)(=O)c3cc(Cl)cc(Cl)c3O)ccc(O)c12 | 5 | 0 | -18 | 15 | 28* | · | · | OXTR ag confirm=17;V1R ag counter 3x=17
NC(=NCc1ccccc1)c1cccc([N+](=O)[O-])c1 | · | · | -1 | 1 | 2 | · | ·
O=C1c2cccc3c(N4CCCCC4)ccc(c23)C(=O)N1CCO | 8 | 13* | -25 | 22* | 16 | 18 | 10 | V1R ag confirm=32*;OXTR ag counter=18
Cc1cc(C=O)c(C)n1-c1ccc(N2CCCCC2)c([N+](=O)[O-])c1 | 3 | 2 | -32 | 7 | 4 | · | ·
SMILES | TRPN1 ag | TRPML3 ag | OXTR potentiator | V1aR counter | OXTR agonist | TRPN1 counter | TRPML3 ag conf | others
COc1ccccc1Oc1ccc2c(c1)C(=O)N(c1ccc(O)cc1)C2=O | 1 | 1 | -18 | 7 | 26* | · | · | OXTR ag confirm=1;V1R ag counter 3x=4
CC(=O)Nc1ccc(Sc2ncccc2C(=O)Nc2ccc(F)cc2)cn1 | 46* | 35* | -14 | 70* | 79* | · | ·
Cc1cccc(Sc2nc(-c3ccccc3)ncc2C(=O)O)c1 | 1 | 0 | -10 | 0 | 0 | · | ·
COc1ccc(CCNCC(O)COc2cccc(Br)c2)cc1OC (stereo not drawn) | 2 | 2 | -4 | 1 | 0 | · | ·
CCOC(=O)C1(CCCc2ccccc2)CCN(C(=O)CN2C(=O)CSC2=O)CC1 | -1 | 0 | 1 | 2 | 0 | · | ·
Cc1ccc(N/C(N)=N/c2nc(C)cc(C)n2)cc1 | 9 | 15* | -12 | 7 | 7 | 31* | 20*
CCCN1C=CC(=CC=C(C#N)C#N)C=C1 | 2 | 1 | -8 | 14 | 21* | · | · | OXTR ag confirm=23*;V1R ag counter 3x=36*
O=C(CSc1nc2ncc(Cl)cc2[nH]1)N1CCC(Cc2ccccc2)CC1 | · | · | -1 | 1 | 0 | · | ·
Cc1ccc(Oc2ccc(Cl)cc2N)cc1 | 12 | 16* | 2 | -1 | -3 | -2 | -2
COc1ccc(/C=C2/CCc3ccccc3C2=O)cc1CN1CCOCC1 | 0 | -1 | -9 | 0 | -2 | · | ·
CCCCCCCCCCCCCCCC[N+](C)(C)CC | · | · | -9 | 4 | 21* | · | · | OXTR ag confirm=21*;V1R ag counter 3x=0

Bioassay records: PubChem BioAssay, The Scripps Research Institute Molecular Screening Center
